ChEMBL document CHEMBL3352115, “Discovery of APD334: Design of a Clinical Stage Functional Antagonist of the Sphingosine-1-phosphate-1 Receptor” (ACS Med Chem Lett, 2014)
Active and inactive are the calls of the source. No cut-off for these calls is given here.

Assays:
[1] = system: Rattus norvegicus; test: Reduction in peripheral lymphocyte count in orally dosed rat measured after 24 hrs; format: ADME, organism-based
[2] = system: Rhesus monkey; test: Reduction in peripheral lymphocyte count in orally dosed monkey measured after 24 hrs; format: ADME, organism-based; conditions: Macaca mulatta
[3] = Protein binding in human plasma; format: ADME, cell-free; conditions: read-out: PPB (converted)
[4] = Protein binding in rat plasma; format: ADME, cell-free; conditions: read-out: PPB (converted)
[5] = Drug level in Sprague-Dawley rat plasma at 14.5 ug/hr/kg dosed as constant infusion measured after 48 hrs; format: ADME, organism-based; conditions: iv
Method in brief: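 Male Sprague–Dawley rats given constant infusion at 14.5 μg/h/kg for 48 h; brain and plasma concentrations measured at 48 h.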

[6] = system: Mus musculus; test: Prevention of onset and severity of disease in C57Bl/6 mouse experimental autoimmune encephalomyelitis model of multiple sclerosis at 0.3 to 3 mg/kg dosed once daily beginning on day 3 and continued to day 25; format: functional, organism-based
Method in brief: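 Female C57Bl/6 mice immunized with MOG35–55 as autoantigen; oral dosing once daily from day 3 to day 25 in 0.5% methylcellulose vehicle; clinical scores followed beyond end of dosing.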

[7] = system: Mus musculus; test: Reduction in disease severity in C57Bl/6 mouse experimental autoimmune encephalomyelitis model of multiple sclerosis at 3 mg/kg dosed once daily beginning on day 18 and continued to day 37; format: functional, organism-based; set-up: dose 3 mg/kg
Method in brief: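 Female C57Bl/6 mice with MOG35–55-induced EAE; once-daily treatment started day 18 after severe disease onset and continued to day 37; vehicle 0.5% methylcellulose; clinical scoring.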

[8] = system: Mus musculus; test: Reduction in inflammatory foci in C57Bl/6 mouse experimental autoimmune encephalomyelitis model of multiple sclerosis at 3 mg/kg dosed once daily beginning on day 18 and continued to day 37 by immunofluorescent staining method; format: functional, organism-based; set-up: dose 3 mg/kg
Method in brief: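 Therapeutic EAE in female C57Bl/6 mice, dosing from day 18; spinal cord and brain collected day 37; cerebellum sections immunostained for CD45 and CD3 with DAPI counterstain; inflammatory foci and infiltrating lymphocytes assessed.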

[9] = system: Rattus norvegicus; test: Induction of body weight regain in Lewis rat collagen-induced arthritis model at 1 mg/kg, po qd measured on day 17 (reference value: 160.3 +/- 2.3 g); format: functional
[10] = system: Rattus norvegicus; test: Improvement histological parameters of knee and ankles in Lewis rat collagen-induced arthritis model at 3 mg/kg, po qd measured on day 17; format: functional, organism-based; set-up: dose 3 mg/kg
[11] = biological target: Cytochrome P450 3A4 (Homo sapiens, UniProt P08684); test: Inhibition of CYP3A4 (unknown origin); format: ADME
[12] = biological target: Cytochrome P450 2D6 (Homo sapiens, UniProt P10635); test: Inhibition of CYP2D6 (unknown origin); format: ADME
[13] = biological target: Cytochrome P450 2C9 (Homo sapiens, UniProt P11712); test: Inhibition of CYP2C9 (unknown origin); format: ADME
[14] = biological target: Adenosine receptor A3 (Homo sapiens, UniProt P0DMS8); test: Binding affinity to human adenosine A3 receptor
[15] = system: Salmonella typhimurium; test: Genotoxicity in Salmonella typhimurium in absence of rat liver S9 fraction by Ames bacterial reverse mutation assay; format: toxicity, organism-based; conditions: salmonella enterica subsp. enterica serovar typhimurium
[16] = biological target: Voltage-gated inwardly rectifying potassium channel KCNH2 (Homo sapiens, UniProt Q12809); test: Displacement of [3H]astemizole from human ERG
Method in brief: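 hERG interaction assessed by [³H]-astemizole binding displacement.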

[17] = system: Canis familiaris; test: Effect on pulse pressure in telemeterized dog up to 40 mg/kg; format: ADME, organism-based, Canis lupus familiaris; set-up: dose 40 mg/kg; conditions: in vivo
Method in brief: (§1)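 Telemeterized dogs dosed at levels up to 40 mg/kg; pulse pressure, heart rate, body temperature and ECG parameters monitored.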

[18] = system: Canis familiaris; test: Effect on ECG parameters in telemeterized dog up to 40 mg/kg; format: ADME, organism-based, Canis lupus familiaris; set-up: dose 40 mg/kg; conditions: in vivo; method in brief: as §1
[19] = system: Rattus norvegicus; test: Toxicity in Sprague-Dawley rat assessed as mortality at 1000 mg/kg during 14 day repeat dose study; format: organism-based; set-up: dose 1000 mg/kg; conditions: in vivo, 336 h
Method in brief: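 14-day repeat-dose rat toxicity study with dose groups of 30, 100, 300 and 1000 mg/kg; animals monitored for tolerability, mortality and CNS clinical signs.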

[20] = Cmax in Sprague-Dawley rat at 1000 mg/kg; format: ADME, organism-based; set-up: dose 1000 mg/kg; conditions: in vivo
Method in brief: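 Sprague–Dawley rats dosed at 300 and 1000 mg/kg in a separate dose-proportionality exposure study; Cmax determined.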

[21] = biological target: Sphingosine 1-phosphate receptor 1 (Homo sapiens, UniProt P21453); test: Agonist activity at human S1P1 receptor assessed as cAMP accumulation by HTRF assay; format: functional
Method in brief: (§2)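 HTRF cyclase (cAMP) functional assay at S1P1 of each species; EC50 taken as mean of three or more replicates; efficacy given as % agonism relative to S1P.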

[22] = Half life in rat liver microsomes; format: ADME
Method in brief: (§3)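 Stability on incubation with liver microsomes of each species; half-life reported.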

[23] = Oral bioavailability in rat; format: ADME, organism-based; conditions: in vivo
[24] = biological target: Sphingosine 1-phosphate receptor 1 (Mus musculus, UniProt O08530); test: Agonist activity at mouse S1P1 receptor assessed as cAMP accumulation by HTRF assay; format: functional; method in brief: as §2
[25] = biological target: Sphingosine 1-phosphate receptor 1 (Mus musculus) (UniProt O08530); test: Agonist activity at mouse S1P1 receptor assessed as cAMP accumulation by HTRF assay relative to S1P; format: functional; method in brief: as §2
[26] = biological target: Sphingosine 1-phosphate receptor 1 (Rattus norvegicus) (UniProt P48303); test: Agonist activity at rat S1P1 receptor assessed as cAMP accumulation by HTRF assay relative to S1P; format: functional; method in brief: as §2
[27] = biological target: Sphingosine 1-phosphate receptor 2 (Homo sapiens, UniProt O95136); test: Agonist activity at human S1P2 receptor by beta-arrestin recruitment assay
[28] = biological target: Sphingosine 1-phosphate receptor 3 (Homo sapiens, UniProt Q99500); test: Agonist activity at human S1P3 receptor by beta-arrestin recruitment assay
[29] = biological target: Sphingosine 1-phosphate receptor 4 (Homo sapiens) (UniProt O95977); test: Agonist activity at human S1P4 receptor by beta-arrestin recruitment assay relative to S1P
[30] = Half life in monkey liver microsomes; format: ADME, Macaca mulatta; conditions: rhesus monkey; method in brief: as §3
[31] = Systemic clearance in mouse at 1 mg/kg, iv; format: ADME, organism-based; set-up: dose 1 mg/kg, route intravenous; conditions: in vivo
[32] = Systemic clearance in rat at 1 mg/kg, iv; format: ADME, organism-based; set-up: dose 1 mg/kg, route intravenous; conditions: in vivo
[33] = system: Canis familiaris; test: Systemic clearance in dog at 1 mg/kg, iv relative to liver blood flow; format: ADME, organism-based, Canis lupus familiaris; set-up: dose 1 mg/kg, route intravenous; conditions: in vivo
[34] = system: Rhesus monkey; test: Systemic clearance in monkey at 1 mg/kg, iv relative to liver blood flow; format: ADME, organism-based, Macaca mulatta; set-up: dose 1 mg/kg, route intravenous; conditions: in vivo
[35] = Cmax in mouse at 1 mg/kg, iv or 1 mg/kg, po; format: ADME, organism-based; conditions: in vivo
Method in brief: (§4)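 Preclinical iv/po PK; amorphous free acid dosed orally as a suspension in 0.5% methyl cellulose; clearance and Vss from intravenous administration.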

[36] = Cmax in dog at 1 mg/kg, iv or 3 mg/kg, po; format: ADME, organism-based, Canis lupus familiaris; conditions: in vivo; method in brief: as §4
[37] = Tmax in mouse at 1 mg/kg, iv or 1 mg/kg, po; format: ADME, organism-based; conditions: in vivo
[38] = AUC (0 to infinity) in mouse at 1 mg/kg, iv or 1 mg/kg, po; format: ADME, organism-based; conditions: plasma; method in brief: as §4
[39] = Elimination half life in mouse at 1 mg/kg, po; format: ADME, organism-based; set-up: dose 1 mg/kg, route oral; conditions: in vivo, read-out: beta t1/2 (converted); method in brief: as §4
[40] = Elimination half life in rat at 1 mg/kg, po; format: ADME, organism-based; set-up: dose 1 mg/kg, route oral; conditions: in vivo, read-out: beta t1/2 (converted); method in brief: as §4
[41] = Elimination half life in monkey at 3 mg/kg, po; format: ADME, organism-based, Macaca mulatta; set-up: dose 3 mg/kg, route oral; conditions: rhesus monkey, in vivo, read-out: beta t1/2 (converted); method in brief: as §4
[42] = Oral bioavailability in dog at 3 mg/kg; format: ADME, organism-based, Canis lupus familiaris; conditions: in vivo
[43] = Oral bioavailability in monkey at 3 mg/kg; format: ADME, organism-based, Macaca mulatta; conditions: rhesus monkey, in vivo

Sequence of Adenosine receptor A3 (P0DMS8 whole entry): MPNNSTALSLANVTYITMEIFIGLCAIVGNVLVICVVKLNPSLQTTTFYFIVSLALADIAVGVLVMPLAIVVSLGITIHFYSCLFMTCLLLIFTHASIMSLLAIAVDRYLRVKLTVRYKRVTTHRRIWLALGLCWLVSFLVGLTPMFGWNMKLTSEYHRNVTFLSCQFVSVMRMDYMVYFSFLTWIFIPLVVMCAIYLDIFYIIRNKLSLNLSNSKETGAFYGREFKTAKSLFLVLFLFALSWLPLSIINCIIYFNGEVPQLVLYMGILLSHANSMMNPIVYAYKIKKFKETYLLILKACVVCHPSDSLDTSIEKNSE
Sequence of Cytochrome P450 2C9 (P11712 whole entry): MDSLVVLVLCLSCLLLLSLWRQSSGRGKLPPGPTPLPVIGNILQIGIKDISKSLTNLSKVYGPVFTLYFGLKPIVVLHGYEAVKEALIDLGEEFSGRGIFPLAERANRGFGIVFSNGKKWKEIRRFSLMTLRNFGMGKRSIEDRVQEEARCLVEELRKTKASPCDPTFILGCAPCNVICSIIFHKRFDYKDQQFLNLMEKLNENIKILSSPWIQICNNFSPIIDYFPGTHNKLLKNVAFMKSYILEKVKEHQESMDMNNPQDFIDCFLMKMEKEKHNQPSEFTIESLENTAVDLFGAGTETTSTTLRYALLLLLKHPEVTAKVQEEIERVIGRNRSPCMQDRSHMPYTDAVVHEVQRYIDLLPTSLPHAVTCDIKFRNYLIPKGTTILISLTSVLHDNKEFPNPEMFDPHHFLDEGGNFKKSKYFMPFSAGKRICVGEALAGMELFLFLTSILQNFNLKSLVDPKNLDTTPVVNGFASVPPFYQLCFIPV
Sequence of Sphingosine 1-phosphate receptor 3 (Q99500 whole entry): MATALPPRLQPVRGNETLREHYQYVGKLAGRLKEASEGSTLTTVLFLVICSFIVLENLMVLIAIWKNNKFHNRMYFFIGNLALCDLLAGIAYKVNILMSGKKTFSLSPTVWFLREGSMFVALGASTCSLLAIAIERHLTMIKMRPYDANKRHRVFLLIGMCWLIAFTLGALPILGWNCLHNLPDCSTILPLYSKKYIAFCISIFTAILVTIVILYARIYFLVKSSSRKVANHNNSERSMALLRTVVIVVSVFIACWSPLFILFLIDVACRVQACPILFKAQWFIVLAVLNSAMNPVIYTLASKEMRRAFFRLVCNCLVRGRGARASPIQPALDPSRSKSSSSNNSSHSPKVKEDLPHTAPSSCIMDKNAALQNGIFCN
Sequence of Voltage-gated inwardly rectifying potassium channel KCNH2 (Q12809 whole entry): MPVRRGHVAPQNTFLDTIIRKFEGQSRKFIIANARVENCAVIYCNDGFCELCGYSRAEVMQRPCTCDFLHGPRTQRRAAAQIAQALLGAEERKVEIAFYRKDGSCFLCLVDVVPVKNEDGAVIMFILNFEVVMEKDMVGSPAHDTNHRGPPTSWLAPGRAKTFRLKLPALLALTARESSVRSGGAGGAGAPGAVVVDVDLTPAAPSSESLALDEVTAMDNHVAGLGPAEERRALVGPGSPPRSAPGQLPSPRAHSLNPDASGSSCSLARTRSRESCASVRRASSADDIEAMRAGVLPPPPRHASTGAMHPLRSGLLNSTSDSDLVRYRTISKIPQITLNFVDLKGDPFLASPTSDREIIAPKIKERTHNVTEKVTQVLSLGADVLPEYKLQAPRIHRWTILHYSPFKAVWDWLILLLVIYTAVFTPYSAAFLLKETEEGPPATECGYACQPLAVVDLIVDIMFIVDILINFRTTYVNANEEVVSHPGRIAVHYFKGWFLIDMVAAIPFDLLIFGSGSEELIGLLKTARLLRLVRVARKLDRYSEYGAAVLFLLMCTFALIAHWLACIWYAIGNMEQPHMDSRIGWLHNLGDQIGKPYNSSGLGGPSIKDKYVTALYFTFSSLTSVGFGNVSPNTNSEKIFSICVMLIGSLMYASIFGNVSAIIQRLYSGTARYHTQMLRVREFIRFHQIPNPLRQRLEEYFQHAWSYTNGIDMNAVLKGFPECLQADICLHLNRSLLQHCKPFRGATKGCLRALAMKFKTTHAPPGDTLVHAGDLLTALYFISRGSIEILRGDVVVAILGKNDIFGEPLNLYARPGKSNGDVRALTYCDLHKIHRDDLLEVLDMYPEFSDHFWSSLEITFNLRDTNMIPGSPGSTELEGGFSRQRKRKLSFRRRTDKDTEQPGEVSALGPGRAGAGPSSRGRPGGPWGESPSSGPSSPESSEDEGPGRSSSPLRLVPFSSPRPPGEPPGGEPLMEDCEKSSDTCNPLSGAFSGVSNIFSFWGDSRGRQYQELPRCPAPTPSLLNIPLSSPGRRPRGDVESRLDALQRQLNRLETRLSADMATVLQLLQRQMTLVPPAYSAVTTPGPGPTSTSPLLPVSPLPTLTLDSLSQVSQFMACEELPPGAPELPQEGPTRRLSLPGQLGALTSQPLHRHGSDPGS
Sequence of Sphingosine 1-phosphate receptor 4 (Homo sapiens) (O95977 whole entry): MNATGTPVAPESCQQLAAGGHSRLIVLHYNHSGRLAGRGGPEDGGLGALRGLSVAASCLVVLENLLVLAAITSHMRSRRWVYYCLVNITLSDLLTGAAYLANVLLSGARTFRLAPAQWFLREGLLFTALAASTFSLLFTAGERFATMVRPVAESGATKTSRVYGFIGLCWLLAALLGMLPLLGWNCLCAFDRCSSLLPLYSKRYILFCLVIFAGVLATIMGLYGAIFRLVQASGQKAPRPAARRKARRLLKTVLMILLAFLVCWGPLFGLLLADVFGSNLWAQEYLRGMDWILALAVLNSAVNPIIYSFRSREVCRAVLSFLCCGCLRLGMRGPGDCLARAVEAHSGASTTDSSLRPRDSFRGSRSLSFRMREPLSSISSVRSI
Sequence of Sphingosine 1-phosphate receptor 1 (Mus musculus) (O08530 whole entry): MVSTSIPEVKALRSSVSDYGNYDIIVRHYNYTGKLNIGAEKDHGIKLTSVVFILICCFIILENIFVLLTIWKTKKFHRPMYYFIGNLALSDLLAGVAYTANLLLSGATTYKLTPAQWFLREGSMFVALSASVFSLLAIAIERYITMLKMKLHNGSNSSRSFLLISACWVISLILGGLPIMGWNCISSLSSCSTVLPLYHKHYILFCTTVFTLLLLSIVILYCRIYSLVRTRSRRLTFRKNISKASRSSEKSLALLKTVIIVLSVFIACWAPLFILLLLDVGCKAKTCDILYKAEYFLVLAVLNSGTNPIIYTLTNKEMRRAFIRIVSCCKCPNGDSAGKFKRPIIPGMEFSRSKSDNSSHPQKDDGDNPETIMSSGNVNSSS
Sequence of Sphingosine 1-phosphate receptor 1 (Mus musculus, UniProt O08530) (O08530 whole entry): as above
Sequence of Cytochrome P450 2D6 (P10635 whole entry): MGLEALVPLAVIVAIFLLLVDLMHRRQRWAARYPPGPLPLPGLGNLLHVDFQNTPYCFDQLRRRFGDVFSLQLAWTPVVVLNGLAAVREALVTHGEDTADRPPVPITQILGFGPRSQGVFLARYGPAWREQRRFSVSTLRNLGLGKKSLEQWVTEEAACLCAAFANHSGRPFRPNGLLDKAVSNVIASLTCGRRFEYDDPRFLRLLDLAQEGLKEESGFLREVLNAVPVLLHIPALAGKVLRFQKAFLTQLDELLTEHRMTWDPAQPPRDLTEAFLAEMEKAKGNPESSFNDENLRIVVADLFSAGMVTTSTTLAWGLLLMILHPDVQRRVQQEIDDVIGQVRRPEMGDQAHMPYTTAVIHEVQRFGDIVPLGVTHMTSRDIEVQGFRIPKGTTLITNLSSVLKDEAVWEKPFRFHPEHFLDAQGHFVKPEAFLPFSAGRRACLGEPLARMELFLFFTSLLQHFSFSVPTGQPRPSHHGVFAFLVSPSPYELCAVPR
Sequence of Cytochrome P450 3A4 (P08684 whole entry): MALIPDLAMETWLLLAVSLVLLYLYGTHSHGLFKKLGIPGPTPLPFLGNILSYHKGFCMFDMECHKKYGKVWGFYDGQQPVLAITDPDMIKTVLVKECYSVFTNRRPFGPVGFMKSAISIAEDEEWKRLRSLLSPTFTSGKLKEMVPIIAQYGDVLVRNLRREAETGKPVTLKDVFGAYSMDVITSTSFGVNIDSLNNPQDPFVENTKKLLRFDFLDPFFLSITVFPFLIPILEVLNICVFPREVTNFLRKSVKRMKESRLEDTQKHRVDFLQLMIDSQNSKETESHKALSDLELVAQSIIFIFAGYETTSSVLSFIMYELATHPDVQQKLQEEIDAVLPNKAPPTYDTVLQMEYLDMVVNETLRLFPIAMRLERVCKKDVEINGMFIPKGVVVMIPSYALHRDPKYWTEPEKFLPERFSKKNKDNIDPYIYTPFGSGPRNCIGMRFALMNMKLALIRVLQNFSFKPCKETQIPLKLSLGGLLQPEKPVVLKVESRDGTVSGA
Sequence of Sphingosine 1-phosphate receptor 1 (Rattus norvegicus) (P48303 whole entry): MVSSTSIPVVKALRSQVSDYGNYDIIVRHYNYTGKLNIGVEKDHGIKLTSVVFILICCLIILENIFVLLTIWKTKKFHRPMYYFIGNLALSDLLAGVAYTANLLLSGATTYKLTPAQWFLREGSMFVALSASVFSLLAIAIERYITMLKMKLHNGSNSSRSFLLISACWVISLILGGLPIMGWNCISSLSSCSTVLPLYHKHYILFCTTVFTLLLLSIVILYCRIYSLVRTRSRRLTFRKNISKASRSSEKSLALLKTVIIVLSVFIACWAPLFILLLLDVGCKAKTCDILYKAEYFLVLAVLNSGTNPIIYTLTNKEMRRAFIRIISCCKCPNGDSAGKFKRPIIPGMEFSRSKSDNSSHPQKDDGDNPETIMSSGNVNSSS
Sequence of Sphingosine 1-phosphate receptor 2 (O95136 whole entry): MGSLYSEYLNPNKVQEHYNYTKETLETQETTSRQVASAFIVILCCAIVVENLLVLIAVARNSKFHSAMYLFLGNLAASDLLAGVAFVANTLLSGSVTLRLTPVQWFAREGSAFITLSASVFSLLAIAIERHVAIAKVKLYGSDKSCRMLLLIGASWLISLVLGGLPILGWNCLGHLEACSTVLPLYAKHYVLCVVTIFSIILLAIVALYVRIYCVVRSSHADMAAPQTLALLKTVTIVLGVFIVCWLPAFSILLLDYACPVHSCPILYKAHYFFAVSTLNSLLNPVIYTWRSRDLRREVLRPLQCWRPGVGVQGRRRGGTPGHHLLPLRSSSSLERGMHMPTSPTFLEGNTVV

O=C(O)C[C@H]1CCc2c1[nH]c1ccc(OCc3ccc(C4CCCC4)c(C(F)(F)F)c3)cc21 [ETRASIMOD]
IC50 [1]: 0.051 µM
IC50 [2]: 0.098 µM
fraction unbound [3]: 0.022
fraction unbound [4]: 0.02
concentration at 48 h [5]: 0.11 µM
Activity [6]: Active
Activity [7]: Active
Activity [8]: Active
Activity [9]: 178.6 g
Activity [10]: Active
IC50 [11]: > 50 µM
IC50 [12]: > 50 µM
IC50 [13]: > 50 µM
IC50 [14]: 3.3 µM
Activity [15]: Non-toxic
IC50 [16]: > 30 µM
Activity [17]: Non-toxic
Activity [18]: Non-toxic
Activity [19]: Toxic
Cmax [20]: 183 µM
EC50 [21]: 40 pM
half-life [22]: > 1 h
bioavailability [23]: 54%
EC50 [24]: 0.00044 µM
Emax [25]: 95%
Emax [26]: 99%
EC50 [27]: > 10 µM
EC50 [28]: > 10 µM
Emax [29]: 63%
half-life [30]: > 1 h
clearance [31]: 1.83 mL/min/kg
clearance [32]: 2.42 mL/min/kg
CL [33]: 0.746%
CL [34]: 2.23%
Cmax [35]: 780 ng/mL
Cmax [36]: 3710 ng/mL
Tmax [37]: 8 h
AUC(0-inf) [38]: 10300 ng·h/mL
half-life [39]: 12.3 h
half-life [40]: 9.64 h
half-life [41]: 6.37 h
bioavailability [42]: 73.2%
bioavailability [43]: 43.8%
